Test system: Mycobacterium tuberculosis
Assay: Antitubercular activity against Mycobacterium tuberculosis H37Rv by MABA assay
Assay type: functional
Settings: not given
Outline: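 Actives re-tested at lower concentrations against H37Rv (ATCC 27294) in BACTEC 12B medium by Microplate Alamar Blue Assay. MIC taken as lowest concentration giving […] fluorescence reduction versus controls; rifampin reference.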

Compound | MIC [µg/mL]
COC(=O)CSc1nnc(Cc2csc(NC(=O)c3ccccc3)n2)n1NC(=O)c1ccc(Cl)cc1 | < 6.25
CC(=O)NNC(=O)CSc1nnc(Cc2csc(NC(=O)CCl)n2)n1NC(=O)c1ccc(Cl)cc1 | < 6.25
COC(=O)CSc1nnc(Cc2csc(NC(=O)CCl)n2)n1NC(=O)c1cccc([N+](=O)[O-])c1 | < 6.25
O=C(CCl)NNC(=O)CSc1nnc(Cc2csc(NC(=O)c3ccccc3)n2)n1NC(=O)c1ccc(Cl)cc1 | < 6.25
Nn1c(S)nnc1Cc1csc(NCCC(=O)O)n1 | < 6.25
O=C(CSc1nnc(Cc2csc(NC(=O)CCl)n2)n1NC(=O)c1cccc([N+](=O)[O-])c1)NNC(=O)c1ccccc1 | < 6.25
O=C(CCl)Nc1nc(Cc2nnc(SCSc3nnc(Cc4csc(NC(=O)CCl)n4)n3NC(=O)c3cccc([N+](=O)[O-])c3)n2NC(=O)c2cccc([N+](=O)[O-])c2)cs1 | < 6.25
COC(=O)CSc1nnc(Cc2csc(NC(=O)CCl)n2)n1NC(=O)c1ccc(Cl)cc1 | < 6.25

Test system: Escherichia coli
Assay: Antibacterial activity against Escherichia coli at 50 to 100 uM after 24 hrs by well diffusion method
Assay type: functional
Settings: not given
Outline: (§1)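 Nutrient agar plates with 10 mm wells cut by cork borer; 24-h subcultured bacteria swabbed on. Compounds dissolved in chloroform, 50 to 100 μM added to wells, gentamycin as standard. Incubated 24 h at 24–28 °C; inhibition zone diameter measured and converted to percent inhibition.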

Compound | inhibition zone [mm]
COC(=O)CSc1nnc(Cc2csc(NC(=O)c3ccccc3)n2)n1NC(=O)c1ccc(Cl)cc1 | 20
CC(=O)NNC(=O)CSc1nnc(Cc2csc(NC(=O)CCl)n2)n1NC(=O)c1ccc(Cl)cc1 | 24
COC(=O)CSc1nnc(Cc2csc(NC(=O)CCl)n2)n1NC(=O)c1cccc([N+](=O)[O-])c1 | 20
O=C(CCl)NNC(=O)CSc1nnc(Cc2csc(NC(=O)c3ccccc3)n2)n1NC(=O)c1ccc(Cl)cc1 | 19
Nn1c(S)nnc1Cc1csc(NCCC(=O)O)n1 | 20
O=C(CSc1nnc(Cc2csc(NC(=O)CCl)n2)n1NC(=O)c1cccc([N+](=O)[O-])c1)NNC(=O)c1ccccc1 | 10
O=C(CCl)Nc1nc(Cc2nnc(SCSc3nnc(Cc4csc(NC(=O)CCl)n4)n3NC(=O)c3cccc([N+](=O)[O-])c3)n2NC(=O)c2cccc([N+](=O)[O-])c2)cs1 | 27
COC(=O)CSc1nnc(Cc2csc(NC(=O)CCl)n2)n1NC(=O)c1ccc(Cl)cc1 | 10

Test system: Staphylococcus aureus
Assay: Antibacterial activity against Staphylococcus aureus at 50 to 100 uM after 24 hrs by well diffusion method
Assay type: functional
Settings: not given
Outline: as §1

Compound | inhibition zone [mm]
COC(=O)CSc1nnc(Cc2csc(NC(=O)c3ccccc3)n2)n1NC(=O)c1ccc(Cl)cc1 | 22
CC(=O)NNC(=O)CSc1nnc(Cc2csc(NC(=O)CCl)n2)n1NC(=O)c1ccc(Cl)cc1 | 25
COC(=O)CSc1nnc(Cc2csc(NC(=O)CCl)n2)n1NC(=O)c1cccc([N+](=O)[O-])c1 | 26
O=C(CCl)NNC(=O)CSc1nnc(Cc2csc(NC(=O)c3ccccc3)n2)n1NC(=O)c1ccc(Cl)cc1 | 26
Nn1c(S)nnc1Cc1csc(NCCC(=O)O)n1 | 25
O=C(CSc1nnc(Cc2csc(NC(=O)CCl)n2)n1NC(=O)c1cccc([N+](=O)[O-])c1)NNC(=O)c1ccccc1 | 21
O=C(CCl)Nc1nc(Cc2nnc(SCSc3nnc(Cc4csc(NC(=O)CCl)n4)n3NC(=O)c3cccc([N+](=O)[O-])c3)n2NC(=O)c2cccc([N+](=O)[O-])c2)cs1 | 18
COC(=O)CSc1nnc(Cc2csc(NC(=O)CCl)n2)n1NC(=O)c1ccc(Cl)cc1 | 18

Test system: Salmonella typhi
Assay: Antibacterial activity against Salmonella typhi at 50 to 100 uM after 24 hrs by well diffusion method
Assay type: functional, Salmonella enterica subsp. enterica serovar Typhi
Set-up: unit not given here
Settings: not given
Outline: as §1

Compound | Inhibition
COC(=O)CSc1nnc(Cc2csc(NC(=O)c3ccccc3)n2)n1NC(=O)c1ccc(Cl)cc1 | 16
CC(=O)NNC(=O)CSc1nnc(Cc2csc(NC(=O)CCl)n2)n1NC(=O)c1ccc(Cl)cc1 | 22
COC(=O)CSc1nnc(Cc2csc(NC(=O)CCl)n2)n1NC(=O)c1cccc([N+](=O)[O-])c1 | 20
O=C(CCl)NNC(=O)CSc1nnc(Cc2csc(NC(=O)c3ccccc3)n2)n1NC(=O)c1ccc(Cl)cc1 | 22
Nn1c(S)nnc1Cc1csc(NCCC(=O)O)n1 | 16
O=C(CSc1nnc(Cc2csc(NC(=O)CCl)n2)n1NC(=O)c1cccc([N+](=O)[O-])c1)NNC(=O)c1ccccc1 | 18
O=C(CCl)Nc1nc(Cc2nnc(SCSc3nnc(Cc4csc(NC(=O)CCl)n4)n3NC(=O)c3cccc([N+](=O)[O-])c3)n2NC(=O)c2cccc([N+](=O)[O-])c2)cs1 | 24
COC(=O)CSc1nnc(Cc2csc(NC(=O)CCl)n2)n1NC(=O)c1ccc(Cl)cc1 | 12

Test system: Pseudomonas aeruginosa
Assay: Antibacterial activity against Pseudomonas aeruginosa at 50 to 100 uM after 24 hrs by well diffusion method
Assay type: functional
Settings: not given
Outline: as §1

Compound | inhibition zone [mm]
COC(=O)CSc1nnc(Cc2csc(NC(=O)c3ccccc3)n2)n1NC(=O)c1ccc(Cl)cc1 | 22
CC(=O)NNC(=O)CSc1nnc(Cc2csc(NC(=O)CCl)n2)n1NC(=O)c1ccc(Cl)cc1 | 21
COC(=O)CSc1nnc(Cc2csc(NC(=O)CCl)n2)n1NC(=O)c1cccc([N+](=O)[O-])c1 | 24
O=C(CCl)NNC(=O)CSc1nnc(Cc2csc(NC(=O)c3ccccc3)n2)n1NC(=O)c1ccc(Cl)cc1 | 23
Nn1c(S)nnc1Cc1csc(NCCC(=O)O)n1 | 22
O=C(CSc1nnc(Cc2csc(NC(=O)CCl)n2)n1NC(=O)c1cccc([N+](=O)[O-])c1)NNC(=O)c1ccccc1 | 18
O=C(CCl)Nc1nc(Cc2nnc(SCSc3nnc(Cc4csc(NC(=O)CCl)n4)n3NC(=O)c3cccc([N+](=O)[O-])c3)n2NC(=O)c2cccc([N+](=O)[O-])c2)cs1 | 30
COC(=O)CSc1nnc(Cc2csc(NC(=O)CCl)n2)n1NC(=O)c1ccc(Cl)cc1 | 16

Test system: not listed separately
Assay: Cytotoxicity against Vero-C1008 cells at 6.25 to 50 ug/mL by neutral red uptake assay
Assay type: cell-based
Settings: chlorocebus sabaeus
Outline: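 Vero-C-1008 cells exposed to 6.25 to 50 μg/mL compound; viability read by neutral red uptake.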

Compound | Activity
COC(=O)CSc1nnc(Cc2csc(NC(=O)c3ccccc3)n2)n1NC(=O)c1ccc(Cl)cc1 | Non-toxic
CC(=O)NNC(=O)CSc1nnc(Cc2csc(NC(=O)CCl)n2)n1NC(=O)c1ccc(Cl)cc1 | Non-toxic
COC(=O)CSc1nnc(Cc2csc(NC(=O)CCl)n2)n1NC(=O)c1cccc([N+](=O)[O-])c1 | Non-toxic
O=C(CCl)NNC(=O)CSc1nnc(Cc2csc(NC(=O)c3ccccc3)n2)n1NC(=O)c1ccc(Cl)cc1 | Non-toxic
Nn1c(S)nnc1Cc1csc(NCCC(=O)O)n1 | Non-toxic
O=C(CSc1nnc(Cc2csc(NC(=O)CCl)n2)n1NC(=O)c1cccc([N+](=O)[O-])c1)NNC(=O)c1ccccc1 | Non-toxic
O=C(CCl)Nc1nc(Cc2nnc(SCSc3nnc(Cc4csc(NC(=O)CCl)n4)n3NC(=O)c3cccc([N+](=O)[O-])c3)n2NC(=O)c2cccc([N+](=O)[O-])c2)cs1 | Non-toxic
COC(=O)CSc1nnc(Cc2csc(NC(=O)CCl)n2)n1NC(=O)c1ccc(Cl)cc1 | Non-toxic

From ChEMBL document CHEMBL1148007, “Synthesis of new S-derivatives of clubbed triazolyl thiazole as anti-Mycobacterium tuberculosis agents” (Bioorg Med Chem, 2007)
